In ChEMBL document CHEMBL3817745, “Structure-Activity Relationship for the 4(3H)-Quinazolinone Antibacterials” (J Med Chem, 2016):
Converted amounts (≈) assume the structure as drawn.

Key:
Format in all cases: functional
Escherichia coli = assay: Antibacterial activity against Escherichia coli ATCC 25922 incubated for 16 to 20 hrs by microdilution method
Summary of the method: (§1)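 CLSI broth microdilution. 2-fold serial dilutions were made in cation-adjusted Mueller–Hinton broth, with 5% lysed horse blood added for Streptococcus strains, in triplicate. Inoculum 5×10^5 CFU/mL. Plates incubated 36 °C for 16–20 h. MIC taken as the lowest concentration visibly inhibiting growth.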

Klebsiella aerogenes = assay: Antibacterial activity against Enterobacter aerogenes ATCC 35029 incubated for 16 to 20 hrs by microdilution method; summary of the method: as §1
Klebsiella pneumoniae = assay: Antibacterial activity against Klebsiella pneumoniae ATCC 700603 incubated for 16 to 20 hrs by microdilution method; summary of the method: as §1
Staphylococcus aureus = assay: Antibacterial activity against methicillin-susceptible Staphylococcus aureus ATCC 29213 incubated for 16 to 20 hrs by microdilution method
Pseudomonas aeruginosa = assay: Antibacterial activity against Pseudomonas aeruginosa […] incubated for 16 to 20 hrs by microdilution method; summary of the method: as §1
Enterococcus faecium = assay: Antibacterial activity against Enterococcus faecium NCTC 7171 incubated for 16 to 20 hrs by microdilution method; summary of the method: as §1
Acinetobacter baumannii = assay: Antibacterial activity against Acinetobacter baumannii ATCC 17961 incubated for 16 to 20 hrs by microdilution method; summary of the method: as §1

Row | Structure (SMILES) | MIC (Escherichia coli) [µg/mL] | MIC (Klebsiella aerogenes) [µg/mL] | MIC (Klebsiella pneumoniae) [µg/mL] | MIC (Staphylococcus aureus) [µg/mL] | MIC (Pseudomonas aeruginosa) [µg/mL] | MIC (Enterococcus faecium) [µg/mL] | MIC (Acinetobacter baumannii) [µg/mL]
1 | O=c1c2ccccc2nc(/C=C/c2ccccc2)n1-c1cccc(O)c1 | ≥ 16 | ≥ 16 | ≥ 16 | 0.5 (≈ 1.47 µM) | ≥ 16 | ≥ 8 | ≥ 16
2 | O=C(O)c1ccc(/C=C/c2nc3ccccc3c(=O)n2-c2cccc(O)c2)cc1 | ≥ 16 | ≥ 16 | ≥ 16 | > 128 | ≥ 16 | ≥ 8 | ≥ 16
3 | O=c1c2ccccc2nc(/C=C/c2ccco2)n1-c1cccc(O)c1 | ≥ 16 | ≥ 16 | ≥ 16 | 128 (≈ 387 µM) | ≥ 16 | ≥ 8 | ≥ 16
4 | Cc1ccc(-c2nc3ccccc3c(=O)n2-c2cccc(O)c2)cc1 | ≥ 16 | ≥ 16 | ≥ 16 | 128 (≈ 390 µM) | ≥ 16 | ≥ 8 | ≥ 16
5 | O=c1c2ccccc2nc(/C=C/c2ccccc2[N+](=O)[O-])n1-c1cccc(O)c1 | ≥ 16 | ≥ 16 | ≥ 16 | 128 (≈ 332 µM) | ≥ 16 | ≥ 8 | ≥ 16
6 | N#Cc1ccc(/C=C/c2nc3cc(C(=O)O)ccc3c(=O)n2-c2cccc(C(=O)O)c2)cc1 | ≥ 16 | ≥ 16 | ≥ 16 | 128 (≈ 293 µM) | ≥ 16 | ≥ 8 | ≥ 16
7 | CCc1ccc(/C=C/c2nc3ccccc3c(=O)n2-c2cccc(O)c2)cc1 | ≥ 16 | ≥ 16 | ≥ 16 | 0.5 (≈ 1.36 µM) | ≥ 16 | ≥ 8 | ≥ 16
8 | O=c1c2ccccc2nc(/C=C/c2ccc(Cl)cc2)n1-c1cccc(O)c1 | ≥ 16 | ≥ 16 | ≥ 16 | 0.125 (≈ 0.333 µM) | ≥ 16 | ≥ 8 | ≥ 16
9 | COc1ccc(/C=C/c2nc3ccccc3c(=O)n2-c2cccc(O)c2)cc1 | ≥ 16 | ≥ 16 | ≥ 16 | 4 (≈ 10.8 µM) | ≥ 16 | ≥ 8 | ≥ 16
10 | O=c1c2ccccc2nc(/C=C/c2ccc(C(F)(F)F)cc2)n1-c1cccc(O)c1 | ≥ 16 | ≥ 16 | ≥ 16 | 128 (≈ 313 µM) | ≥ 16 | ≥ 8 | ≥ 16
11 | O=c1c2ccccc2nc(/C=C/c2ccccc2F)n1-c1cccc(O)c1 | ≥ 16 | ≥ 16 | ≥ 16 | 1 (≈ 2.79 µM) | ≥ 16 | ≥ 8 | ≥ 16
12 | N#Cc1ccc(/C=C/c2nc3cc([N+](=O)[O-])ccc3c(=O)n2-c2cccc(C(=O)O)c2)cc1 | ≥ 16 | ≥ 16 | ≥ 16 | 64 (≈ 146 µM) | ≥ 16 | ≥ 8 | ≥ 16
13 | Nc1ccc(/C=C/c2nc3ccccc3c(=O)n2-c2cccc(O)c2)cc1 | ≥ 16 | ≥ 16 | ≥ 16 | 16 (≈ 45 µM) | ≥ 16 | ≥ 8 | ≥ 16
14 | O=c1c2ccccc2nc(/C=C/c2ccc3c(c2)OCO3)n1-c1cccc(O)c1 | ≥ 16 | ≥ 16 | ≥ 16 | 2 (≈ 5.2 µM) | ≥ 16 | ≥ 8 | ≥ 16
15 | N#Cc1ccc(/C=C/c2nc3ccccc3c(=O)n2-c2cccc(F)c2)cc1 | ≥ 16 | ≥ 16 | ≥ 16 | – | ≥ 16 | ≥ 8 | ≥ 16
16 | O=C(O)c1cccc(-n2c(/C=C/c3ccc(F)cc3)nc3ccncc3c2=O)c1 | ≥ 16 | ≥ 16 | ≥ 16 | – | ≥ 16 | ≥ 8 | ≥ 16
17 | C#Cc1ccc(/C=C/c2nc3ccccc3c(=O)n2-c2cccc(O)c2)cc1 | ≥ 16 | ≥ 16 | ≥ 16 | 0.003 (≈ 0.00823 µM) | ≥ 16 | ≥ 8 | ≥ 16
18 | CC(C)Nc1cccc(-n2c(/C=C/c3ccc(C#N)cc3)nc3ccccc3c2=O)c1 | ≥ 16 | ≥ 16 | ≥ 16 | – | ≥ 16 | ≥ 8 | ≥ 16
19 | O=C(O)c1cccc(-n2c(/C=C/c3ccc(F)c(F)c3)nc3ccccc3c2=O)c1 | ≥ 16 | ≥ 16 | ≥ 16 | – | ≥ 16 | ≥ 8 | ≥ 16
20 | O=c1c2ccccc2nc(/C=C/c2ccc(O)cc2)n1-c1cccc(O)c1 | ≥ 16 | ≥ 16 | ≥ 16 | > 128 | ≥ 16 | ≥ 8 | ≥ 16
21 | O=C(O)c1cccc(-n2c(/C=C/c3ccc(C#CCO)cc3)nc3ccccc3c2=O)c1 | ≥ 16 | ≥ 16 | ≥ 16 | – | ≥ 16 | ≥ 8 | ≥ 16
22 | O=c1c2ccccc2nc(Cc2ccccc2)n1-c1cccc(O)c1 | ≥ 16 | ≥ 16 | ≥ 16 | 32 (≈ 97.5 µM) | ≥ 16 | ≥ 8 | ≥ 16
23 | O=c1c2ccccc2nc(/C=C/c2ccc([N+](=O)[O-])cc2)n1-c1ccccc1O | ≥ 16 | ≥ 16 | ≥ 16 | – | ≥ 16 | ≥ 8 | ≥ 16
24 | O=c1c2ccccc2nc(CCc2ccccc2)n1-c1cccc(O)c1 | ≥ 16 | ≥ 16 | ≥ 16 | 0.06 (≈ 0.175 µM) | ≥ 16 | ≥ 8 | ≥ 16
25 | O=c1c2ccccc2nc(/C=C/c2ccncc2)n1-c1cccc(O)c1 | ≥ 16 | ≥ 16 | ≥ 16 | 2 (≈ 5.86 µM) | ≥ 16 | ≥ 8 | ≥ 16
26 | O=C(O)c1cccc(-n2c(/C=C/c3ccc(Cl)cc3)nc3ccncc3c2=O)c1 | ≥ 16 | ≥ 16 | ≥ 16 | – | ≥ 16 | ≥ 8 | ≥ 16
27 | CS(=O)(=O)c1ccc(/C=C/c2nc3ccccc3c(=O)n2-c2cccc(C(=O)O)c2)cc1 | ≥ 16 | ≥ 16 | ≥ 16 | – | ≥ 16 | ≥ 8 | ≥ 16
